Source: ChEMBL document CHEMBL1134630, “Synthesis, DNA cross-linking activity, and cytotoxicity of dimeric mitomycins” (J Med Chem, 2001)
Values after ≈ are worked out from the molar mass of the structure shown.

Legend:
[1] = test system: A549; test: in vitro anticancer activity against cultured A549 human tumor(lung) cell line; format: functional, cell-based
In short: (§1)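 Human tumour cell lines grown in RPMI-1640 with 25 mM HEPES, 2% NaHCO3, 10% fetal bovine serum and 100 μg/mL kanamycin at 37 °C under 5% CO2. Cells had 3 days of continuous compound exposure in 96-well plates. Fixed with 10% TCA and stained with 0.4% sulforhodamine B; dye dissolved in 20 mM Tris pH 8.0 and read at 562 nm. Treatments run in duplicate. IC50 interpolated from fitted dose-response curves.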

[2] = test system: KB; test: in vitro anticancer activity against cultured KB(epidermoid) human tumor cell line; format: functional, cell-based; in short: as §1
[3] = test system: U-87 MG; test: in vitro anticancer activity against cultured U87MG (glioblastoma) human tumor cell line; format: functional, cell-based, U-87MG ATCC; in short: as §1
[4] = test system: HepG2; test: in vitro inhibition of tumor cell growth in cultured HepG2 human tumor cell line; format: functional, cell-based; in short: as §1
[5] = test system: PC-3; test: in vitro inhibition of tumor cell growth in cultured PC-3 human tumor cell line; format: functional, cell-based; in short: as §1
[6] = test system: MCF7; test: in vitro inhibition of tumor cell growth in cultured MCF-7 human tumor cell line; format: functional, cell-based; in short: as §1
[7] = test system: HCT-8; test: in vitro inhibition of tumor cell growth in cultured HCT-8 human tumor cell line; format: functional, cell-based; in short: as §1
[8] = Mean IC50 for all seven tumor cell lines was determined; format: functional; in short: as §1
[9] = test system: KB; test: in vitro inhibition of tumor cell growth in cultured KB human tumor cell line; format: functional, cell-based; in short: as §1
[10] = test system: U-87 MG; test: in vitro inhibition of tumor cell growth in cultured U87MG human tumor cell line; format: functional, cell-based, U-87MG ATCC; in short: as §1
[11] = test system: A549; test: in vitro inhibition of tumor cell growth in cultured A549 human tumor cell line; format: functional, cell-based; in short: as §1

| Structure (SMILES) | IC50 [1] [µg/mL] | IC50 [2] [µg/mL] | IC50 [3] [µg/mL] | IC50 [4] [µg/mL] | IC50 [5] [µg/mL] | IC50 [6] [µg/mL] | IC50 [7] [µg/mL] | Mean IC50 [8] [µg/mL] | IC50 [9] [µg/mL] | IC50 [10] [µg/mL] | IC50 [11] [µg/mL] |
| --- | --- | --- | --- | --- | --- | --- | --- | --- | --- | --- | --- |
| CO[C@@]12[C@H](COC(N)=O)C3=C(C(=O)C(C)=C(NCc4ccc(CNC5=C(C)C(=O)C6=C(C5=O)[C@@H](COC(N)=O)[C@@]5(OC)[C@H]7NC7CN65)cc4)C3=O)N1CC1N[C@@H]12 (stereo partly specified) | > 1 | > 1 | > 1 |  |  |  |  |  |  |  |  |
| CO[C@@]12[C@H](COC(N)=O)C3=C(C(=O)C(C)=C(Nc4ccc(CCc5ccc(NC6=C(C)C(=O)C7=C(C6=O)[C@@H](COC(N)=O)[C@@]6(OC)[C@H]8NC8CN76)cc5)cc4)C3=O)N1CC1N[C@@H]12 (stereo partly specified) | 0.095 (≈ 0.112 µM) | 0.215 (≈ 0.254 µM) | 0.51 (≈ 0.602 µM) | 0.16 (≈ 0.189 µM) | 0.2 (≈ 0.236 µM) | 0.21 (≈ 0.248 µM) | 0.11 (≈ 0.13 µM) | 0.2 |  |  |  |
| CO[C@@]12[C@H](COC(N)=O)C3=C(C(=O)C(C)=C(Nc4ccc(Oc5ccc(NC6=C(C)C(=O)C7=C(C6=O)[C@@H](COC(N)=O)[C@@]6(OC)[C@H]8NC8CN76)cc5)cc4)C3=O)N1CC1N[C@@H]12 (stereo partly specified) | 0.062 (≈ 0.0743 µM) | 0.064 (≈ 0.0767 µM) | 0.32 (≈ 0.383 µM) | 0.05 (≈ 0.0599 µM) | 0.08 (≈ 0.0958 µM) | 0.14 (≈ 0.168 µM) | 0.06 (≈ 0.0719 µM) | 0.11 |  |  |  |
| CO[C@@]12[C@H](COC(N)=O)C3=C(C(=O)C(C)=C(Nc4ccccc4)C3=O)N1C[C@@H]1N[C@@H]12 |  |  |  | 0.05 (≈ 0.122 µM) | 0.11 (≈ 0.268 µM) | 0.06 (≈ 0.146 µM) | 0.004 (≈ 0.00975 µM) | 0.09 | 0.13 (≈ 0.317 µM) | 0.26 (≈ 0.633 µM) | 0.02 (≈ 0.0487 µM) |
| CO[C@@]12[C@H](COC(N)=O)C3=C(C(=O)C(C)=C(N)C3=O)N1C[C@H]1[C@@H]2N1C(=O)CCCCC(=O)N1[C@@H]2CN3C4=C(C(=O)C(N)=C(C)C4=O)[C@H](COC(N)=O)[C@]3(OC)[C@@H]21 | 0.76 (≈ 0.976 µM) | > 1 | > 1 |  |  |  |  |  |  |  |  |
| CO[C@@]12[C@H](COC(N)=O)C3=C(C(=O)C(C)=C(N)C3=O)N1C[C@H]1[C@@H]2N1C(=O)CCCCCC(=O)N1[C@H]2[C@@H]1CN1C3=C(C(=O)C(N)=C(C)C3=O)[C@@H](COC(N)=O)[C@@]21OC | 0.68 (≈ 0.858 µM) | > 1 | > 1 |  |  |  |  |  |  |  |  |
| CO[C@@]12[C@H](COC(N)=O)C3=C(C(=O)C(C)=C(N)C3=O)N1C[C@H]1[C@@H]2N1C(=O)CCCC(=O)N1[C@H]2[C@@H]1CN1C3=C(C(=O)C(N)=C(C)C3=O)[C@@H](COC(N)=O)[C@@]21OC | 0.67 (≈ 0.876 µM) | > 1 | > 1 |  |  |  |  |  |  |  |  |
| CO[C@@]12[C@H](COC(N)=O)C3=C(C(=O)C(C)=C(NCCCOCCCNC4=C(C)C(=O)C5=C(C4=O)[C@@H](COC(N)=O)[C@@]4(OC)[C@H]6NC6CN54)C3=O)N1CC1N[C@@H]12 (stereo partly specified) | > 10 | > 1 | > 1 |  |  |  |  |  |  |  |  |
| CO[C@@]12[C@H](COC(N)=O)C3=C(C(=O)C(C)=C(NCCCNCCCNC4=C(C)C(=O)C5=C(C4=O)[C@@H](COC(N)=O)[C@@]4(OC)[C@H]6NC6CN54)C3=O)N1CC1N[C@@H]12 (stereo partly specified) | > 1 | > 1 | > 1 |  |  |  |  |  |  |  |  |
| CO[C@@]12[C@H](COC(N)=O)C3=C(C(=O)C(C)=C(NCCOCCNC4=C(C)C(=O)C5=C(C4=O)[C@@H](COC(N)=O)[C@@]4(OC)[C@H]6NC6CN54)C3=O)N1CC1N[C@@H]12 (stereo partly specified) | > 10 |  | > 10 |  |  |  |  |  |  |  |  |
| CO[C@@]12[C@H](COC(N)=O)C3=C(C(=O)C(C)=C(NCCNCCNC4=C(C)C(=O)C5=C(C4=O)[C@@H](COC(N)=O)[C@@]4(OC)[C@H]6NC6CN54)C3=O)N1CC1N[C@@H]12 (stereo partly specified) | > 1 | 0.98 (≈ 1.33 µM) | > 1 |  |  |  |  |  |  |  |  |
| CO[C@@]12[C@H](COC(N)=O)C3=C(C(=O)C(C)=C(N)C3=O)N1C[C@H]1[C@@H]2N1C(=O)CCC(=O)N1[C@@H]2CN3C4=C(C(=O)C(N)=C(C)C4=O)[C@H](COC(N)=O)[C@]3(OC)[C@@H]21 | 0.67 (≈ 0.892 µM) | > 1 | > 1 |  |  |  |  |  |  |  |  |
| COC1=C(C)C(=O)C2=C(C1=O)[C@@H](COC(N)=O)[C@@]1(OC)[C@H]3N[C@H]3CN21 [MITOMYCIN A] | 0.006 (≈ 0.0172 µM) | 0.008 (≈ 0.0229 µM) | 0.009 (≈ 0.0258 µM) | 0.008 (≈ 0.0229 µM) | 0.02 (≈ 0.0573 µM) | 0.045 (≈ 0.129 µM) | 0.006 (≈ 0.0172 µM) | 0.014 |  |  |  |
| CO[C@@]12[C@H](COC(N)=O)C3=C(C(=O)C(C)=C(N)C3=O)N1C[C@@H]1N[C@@H]12 [MITOMYCIN] | 0.08 (≈ 0.239 µM) | 0.1 (≈ 0.299 µM) | 0.97 (≈ 2.9 µM) | 0.36 (≈ 1.08 µM) | 1.55 (≈ 4.64 µM) | 0.45 (≈ 1.35 µM) | 0.15 (≈ 0.449 µM) | 0.63 |  |  |  |
